Results: PMC3561458 (Investigational new drugs, 2011)
Marks after values point to notes of the source that are not given here.

Columns and labels:
[1] = tested on: patients with advanced/metastatic solid tumors; assay: Phase I safety: adverse events; type: in vivo, human
[2] = Plasma pharmacokinetics; type: in vivo, human; conditions: for AUC(0-t) / Cmax / Vd/F / half-life: human, plasma, oral; for Vd/F: Vz/F
Outline: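 The test compound is given orally once daily for 7 days in 2-week cycles (S1). Plasma is sampled in cycle 1 on days 1, 2, 4, 7, 8 and 9, and in cycle 2 on days 1, 4 and 7. Cycle 1 day 1 is sampled from 30 min to 24 h after dosing and day 7 from 30 min to 96 h. Parent and metabolite are measured by validated LC-MS-MS, with calibration ranges of 0.00109–1.09 and 0.00105–1.05 μM respectively.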

[3] = tested on: CDK1; conditions: cited from earlier work
[4] = tested on: CDK2; conditions: cited from earlier work
[5] = tested on: CDK5; conditions: cited from earlier work
[6] = tested on: animals; conditions: high single or repeated doses; cited from earlier work

**Q.** Which results are given for `CNC(=O)c1nn(C)c2c1C(C)(C)Cc1cnc(Nc3ccc(N4CCN(C)CC4)cc3)nc1-2` [PHA-848125AC, N,1,4,4-tetramethyl-8-{[4-(4-methylpiperazin-1-yl)phenyl]amino}-4,5-dihydro-1H-pyrazolo [4,3-h]quinazoline-3-carboxamide]?
**A.** Vomiting, drug-related, CTC Grade 1–4: patients ([1]; S2 200 mg/day N=4, all cycles): 1; dose-limiting toxicities (DLTs) ([1]; S2 (4 days on/3 days off × 3wks q4wks), all doses): tremors (Grade 2–3), elevated lipase (Grade 3), increased creatinine (Grade 2), and nausea and vomiting (Grade 3); patients discontinued due to adverse events ([1]; S2 N=15): 13.3 ^a %; blood chemistry and hematology abnormalities ([1]; any schedule, except lymphocytopenia): No significant blood chemistry and hematology abnormalities; doses at which tremors and ataxia were dose-limiting ([1]; both schedules): > 150 mg/day; lymphocytopenia occurrence ([1]; both schedules): half of cases; on study deaths ([1]; both schedules): No on study deaths; effects on coagulation, blood pressure, ECGs ([1]; in vivo): did not cause significant effects; recommended phase II dose (RP2D) ([1]; oral, both schedules (S1 and S2)): 150 mg/day; CL/F ([2]; S1 50 mg/day, mean±SD, n=2): 19.7 ± 4.35 L/h; CL/F ([2]; S1 100 mg/day, mean±SD, n=6): 13.7 ± 6.49 L/h; CL/F ([2]; S1 200 mg/day, mean±SD, n=6): 15.2 ± 2.44 L/h; CL/F ([2]; S1 300 mg/day, n=1): 7.78 L/h; CL/F ([2]; S2 150 mg/day, mean±SD, n=4): 16.4 ± 6.16 L/h; CL/F ([2]; S2 200 mg/day, mean±SD, n=3): 12.7 ± 1.60 L/h; accumulation factor after repeated administrations ([2]; both schedules): 3; AUC(0-t) ([2]; 50 mg/day, AUC0-24, S1 50 mg/day, Day 1, mean±SD, n=3): 2.5 ± 0.6 µM·h; AUC(0-t) ([2]; 50 mg/day, AUC0-24, S1 50 mg/day, Day 7, mean±SD, n=3): 6.8 ± 2.2 µM·h; AUC(0-t) ([2]; 50 mg/day, AUCt, S1 50 mg/day, Day 7, mean±SD, n=3): 11.7 ± 5.4 µM·h; Cmax ([2]; 50 mg/day, S1 50 mg/day, Day 1, mean±SD, n=3): 200 ± 100 nM; Cmax ([2]; 50 mg/day, S1 50 mg/day, Day 7, mean±SD, n=3): 400 ± 200 nM; Vd/F ([2]; 50 mg/day, S1 50 mg/day, mean±SD, n=2): 707 ± 39.8 L; half-life ([2]; 50 mg/day, t1/2,z, S1 50 mg/day, mean±SD, n=2): 25.3 ± 4.18 h; AUC(0-t) ([2]; 100 mg/day, AUC0-24, S1 100 mg/day, Day 1, mean±SD, n=6): 6 ± 2.2 µM·h; AUC(0-t) ([2]; 100 mg/day, AUC0-24, S1 100 mg/day, Day 7, mean±SD, n=6): 20 ± 11 µM·h; AUC(0-t) ([2]; 100 mg/day, AUCt, S1 100 mg/day, Day 7, mean±SD, n=6): 43.4 ± 26.8 µM·h; Cmax ([2]; 100 mg/day, S1 100 mg/day, Day 1, mean±SD, n=6): 400 ± 100 nM; Cmax ([2]; 100 mg/day, S1 100 mg/day, Day 7, mean±SD, n=6): 1200 ± 500 nM; Vd/F ([2]; 100 mg/day, S1 100 mg/day, mean±SD, n=6): 840 ± 550 L; half-life ([2]; 100 mg/day, t1/2,z, S1 100 mg/day, mean±SD, n=6): 42.9 ± 15.9 h; AUC(0-t) ([2]; 150 mg/day, AUC0-24, S1 150 mg/day, Day 1, mean±SD, n=6): 8.8 ± 2.6 µM·h; AUC(0-t) ([2]; 150 mg/day, AUC0-24, S1 150 mg/day, Day 7, mean±SD, n=6): 25 ± 8.6 µM·h; AUC(0-t) ([2]; 150 mg/day, AUC0-24, S2 150 mg/day, Day 1, mean±SD, n=4): 7.2 ± 2.8 µM·h; AUC(0-t) ([2]; 150 mg/day, AUC0-24, S2 150 mg/day, Day 18, mean±SD, n=4): 23 ± 9.5 µM·h; AUC(0-t) ([2]; 150 mg/day, AUCt, S1 150 mg/day, Day 7, mean±SD, n=6): 46.5 ± 19.4 µM·h; AUC(0-t) ([2]; 150 mg/day, AUCt, S2 150 mg/day, Day 18, mean±SD, n=4): 54.6 ± 25.1 µM·h; Cmax ([2]; 150 mg/day, S1 150 mg/day, Day 1, mean±SD, n=6): 700 ± 200 nM; Cmax ([2]; 150 mg/day, S1 150 mg/day, Day 7, mean±SD, n=6): 1500 ± 500 nM; Cmax ([2]; 150 mg/day, S2 150 mg/day, Day 1, mean±SD, n=4): 400 ± 100 nM; Cmax ([2]; 150 mg/day, S2 150 mg/day, Day 18, mean±SD, n=4): 1200 ± 300 nM; Vd/F ([2]; 150 mg/day, S2 150 mg/day, mean±SD, n=4): 1010 ± 456 L; half-life ([2]; 150 mg/day, t1/2,z, S1 150 mg/day, mean±SD, n=6): 33.1 ± 9.53 h; half-life ([2]; 150 mg/day, t1/2,z, S2 150 mg/day, mean±SD, n=4): 43.1 ± 10.7 h; AUC(0-t) ([2]; 180 mg/day, AUC0-24, S2 180 mg/day, Day 1, mean±SD, n=4): 7 ± 2.1 µM·h; AUC(0-t) ([2]; 180 mg/day, AUC0-24, S2 180 mg/day, Day 18, mean±SD, n=4): 17 ± 8.8 µM·h; AUC(0-t) ([2]; 180 mg/day, AUCt, S2 180 mg/day, Day 18, mean±SD, n=4): 35.1 ± 26.3 µM·h; Cmax ([2]; 180 mg/day, S2 180 mg/day, Day 1, mean±SD, n=4): 500 ± 200 nM; Cmax ([2]; 180 mg/day, S2 180 mg/day, Day 18, mean±SD, n=4): 1100 ± 500 nM; half-life ([2]; 180 mg/day, t1/2,z, S2 180 mg/day, mean±SD, n=4): 23.5 ± 8.42 h; AUC(0-t) ([2]; 200 mg/day, AUC0-24, S1 200 mg/day, Day 1, mean±SD, n=6): 9.6 ± 3.6 µM·h; AUC(0-t) ([2]; 200 mg/day, AUC0-24, S1 200 mg/day, Day 7, mean±SD, n=6): 29 ± 4.5 µM·h; AUC(0-t) ([2]; 200 mg/day, AUC0-24, S2 200 mg/day, Day 1, mean±SD, n=3): 12 ± 6.3 µM·h; AUC(0-t) ([2]; 200 mg/day, AUC0-24, S2 200 mg/day, Day 18, mean±SD, n=3): 35 ± 4.6 µM·h; AUC(0-t) ([2]; 200 mg/day, AUCt, S1 200 mg/day, Day 7, mean±SD, n=6): 63.5 ± 9.04 µM·h; AUC(0-t) ([2]; 200 mg/day, AUCt, S2 200 mg/day, Day 18, mean±SD, n=3): 63.6 ± 17.5 µM·h; Cmax ([2]; 200 mg/day, S1 200 mg/day, Day 1, mean±SD, n=6): 700 ± 300 nM; Cmax ([2]; 200 mg/day, S1 200 mg/day, Day 7, mean±SD, n=6): 1700 ± 200 nM; Cmax ([2]; 200 mg/day, S2 200 mg/day, Day 1, mean±SD, n=3): 1000 ± 400 nM; Cmax ([2]; 200 mg/day, S2 200 mg/day, Day 18, mean±SD, n=3): 2500 ± 500 nM; Vd/F ([2]; 200 mg/day, S1 200 mg/day, mean±SD, n=6): 721 ± 207 L; Vd/F ([2]; 200 mg/day, S2 200 mg/day, mean±SD, n=3): 473 ± 68.4 L; half-life ([2]; 200 mg/day, t1/2,z, S1 200 mg/day, mean±SD, n=6): 32.4 ± 4.79 h; half-life ([2]; 200 mg/day, t1/2,z, S2 200 mg/day, mean±SD, n=3): 25.8 ± 1.46 h; AUC(0-t) ([2]; 300 mg/day, AUC0-24, S1 300 mg/day, Day 1, n=1): 23 µM·h; AUC(0-t) ([2]; 300 mg/day, AUC0-24, S1 300 mg/day, Day 7, n=1): 84 µM·h; AUC(0-t) ([2]; 300 mg/day, AUCt, S1 300 mg/day, Day 7, n=1): 168 µM·h; Cmax ([2]; 300 mg/day, S1 300 mg/day, Day 1, n=1): 1200 nM; Cmax ([2]; 300 mg/day, S1 300 mg/day, Day 7, n=1): 5100 nM; Vd/F ([2]; 300 mg/day, S1 300 mg/day, n=1): 348 L; half-life ([2]; 300 mg/day, t1/2,z, S1 300 mg/day, n=1): 31 h; half-life ([2]; half-life, terminal, overall): ~33 h; oral absorption ([2]; in vivo, po): good oral absorption; inhibitory activity towards CDK1 [3]: inhibitory activity; inhibitory activity towards CDK2 [4]: inhibitory activity; inhibitory activity towards CDK5 [5]: inhibitory activity; neurological effects in animals [6]: tremors and increased reactivity to external stimuli
